According to ChEMBL document CHEMBL4811322, “Impact of α-modifications on the activity of triazole bisphosphonates as geranylgeranyl diphosphate synthase inhibitors” (Bioorg Med Chem, 2021):
Activity calls are given as the source filed them. The calls are words filed in the database; no cut-off is given here.

What was measured:
[1] = biological target: T1, Geranylgeranyl pyrophosphate synthase (Homo sapiens, UniProt O95749); test: Inhibition of recombinant GGDPS (unknown origin) using FPP and [14C] IPP as substrate preincubated for 10 mins followed by substrate addition measured after 30 mins by liquid scintillation counting method
T1 sequence (O95749 whole entry): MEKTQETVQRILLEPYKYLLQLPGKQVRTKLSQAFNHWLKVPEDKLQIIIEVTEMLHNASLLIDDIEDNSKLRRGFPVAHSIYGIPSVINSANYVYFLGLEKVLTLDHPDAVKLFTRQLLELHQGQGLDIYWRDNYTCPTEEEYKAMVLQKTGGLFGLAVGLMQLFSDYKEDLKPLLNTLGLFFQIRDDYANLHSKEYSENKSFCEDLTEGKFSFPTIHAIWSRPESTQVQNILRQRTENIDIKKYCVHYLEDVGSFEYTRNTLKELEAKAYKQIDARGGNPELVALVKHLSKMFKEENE
In short: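 In the enzyme assay, each compound was tested in duplicate at multiple concentrations, with three independent experiments. IC50 values were derived from concentration-response curve analysis.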

[2] = biological target: T2, Geranylgeranyl pyrophosphate synthase (Homo sapiens) (UniProt O95749); test: Inhibition of GGDPS in human RPMI-8226 cells assessed as lowest effective concentration required to show unmodified Rap1a band up to 100 uM after 48 hrs by immunoblot analysis; type: cell-based; details: dose microM <=100, time 48.0 hrs
T2 sequence (whole entry): T1 sequence (O95749 whole entry)
In short: (§1)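 LEC is the lowest concentration giving both a visible unmodified Rap1a band and a statistically significant rise in lambda light chain (ELISA, two-tailed t-test, p<0.05). RPMI-8226 cells were treated for 48 h. The Rap1a antibody detects only unmodified Rap1a, with β-tubulin as loading control. Lysates were made in RIPA buffer and normalised by BCA.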

[3] = tested on: RPMI-8226; test: Cytotoxicity against human RPMI-8226 cells assessed as decrease in cell viability at 10 to 100 uM measured after 48 hrs by MTT assay; type: functional, cell-based; details: dose 10-100 µM
In short: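 RPMI-8226 myeloma cells seeded at 2.5 × 10^4 cells per 100 μL well and exposed to compound for 48 h, then MTT read-out. Absorbance of solvent-only control cells set as 100% MTT activity. Data expressed as percentage of control, mean ± SD, n=4.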

[4] = biological target: T2, Geranylgeranyl pyrophosphate synthase (Homo sapiens); test: Inhibition of GGDPS in human RPMI-8226 cells assessed as lowest effective concentration required to show unmodified Rap1a band after 48 hrs by immunoblot analysis; type: cell-based; in short: as §1
[5] = biological target: T2, Geranylgeranyl pyrophosphate synthase (Homo sapiens); test: Inhibition of GGDPS in human RPMI-8226 cells assessed as disruption of farnesylation at 0.1 to 1 uM measured after 48 hrs by immunoblot analysis; type: cell-based; details: dose 0.1-1 µM
In short: (§2)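 H-Ras farnesylation was checked by immunoblot after RPMI-8226 cells (ATCC) were exposed to compound for 48 h, with lovastatin 10 μM as positive control. Whole-cell RIPA lysates with protease/phosphatase inhibitors were protein-normalised by BCA, run on SDS-PAGE and transferred to PVDF. Blots were probed for H-Ras with β-tubulin as loading control and detected with HRP secondary/ECL. Gels are representative of three independent studies.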

[6] = biological target: T2, Geranylgeranyl pyrophosphate synthase (Homo sapiens); test: Inhibition of GGDPS in human RPMI-8226 cells assessed as disruption of farnesylation at 0.05 to 0.5 uM measured after 48 hrs by immunoblot analysis; type: cell-based; details: dose 0.05-0.5 µM; in short: as §2
[7] = biological target: T2, Geranylgeranyl pyrophosphate synthase (Homo sapiens); test: Inhibition of GGDPS in human RPMI-8226 cells assessed as increase in intracellular lambda chain level after 48 hrs by ELISA; type: cell-based
In short: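 Intracellular lambda light chain was quantified by ELISA in the same 48 h RPMI-8226 lysates prepared for immunoblotting, with lovastatin 10 μM as positive control. Values are percentage of untreated control, mean ± SD, n=3. Two-tailed t-test against untreated cells, significance at p<0.05.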

CC(C)=CCC/C(C)=C/Cn1cc(CCP(=O)(O)O)nn1
IC50 [1]: > 100000 nM
inhibition [2]: inactive
Activity [3]: inactive

CC(C)=CCC/C(C)=C/Cn1cc(CC(C)(P(=O)(O)O)P(=O)(O)O)nn1
IC50 [1]: 1300 nM
LED [4]: 0.1 µM

C=C(Cc1cn(C/C=C(\C)CCC=C(C)C)nn1)P(=O)(O)O
IC50 [1]: > 100000 nM
inhibition [2]: inactive
Activity [3]: inactive

CC(C)=CCC/C(C)=C/Cn1cc(CC(P(=O)(O)O)P(=O)(O)O)nn1
LED [4]: 0.5 µM

CC(C)=CCC/C(C)=C/Cn1cc(C2CC2(P(=O)(O)O)P(=O)(O)O)nn1 (stereo not given)
IC50 [1]: 1600 nM
LED [4]: 0.5 µM
inhibition [5]: inactive
Activity [3]: Active

CC(C)=CCC/C(C)=C/Cn1cc(CC(O)(P(=O)(O)O)P(=O)(O)O)nn1
LED [4]: 0.1 µM
inhibition [6]: inactive
Activity [3]: Active

CC(C)=CCC/C(C)=C/Cn1cc(C=C(P(=O)(O)O)P(=O)(O)O)nn1
IC50 [1]: 2700 nM
LED [4]: 0.25 µM
inhibition [5]: inactive
Activity [3]: Active

CC(C)=CCC/C(C)=C/Cn1cc(CC(F)(P(=O)(O)O)P(=O)(O)O)nn1
IC50 [1]: 3000 nM
LED [4]: 0.25 µM
inhibition [7]: Active
inhibition [5]: inactive
Activity [3]: Active

CC(C)=CCC/C(C)=C/Cn1cc(CC(CN)(P(=O)(O)O)P(=O)(O)O)nn1
IC50 [1]: 2000 nM
LED [4]: 0.5 µM
Activity [3]: Active

CCC(Cc1cn(C/C=C(\C)CCC=C(C)C)nn1)(P(=O)(O)O)P(=O)(O)O
IC50 [1]: 5900 nM
LED [4]: 2.5 µM
